Source: PMC5723699 (Pharmacology Research & Perspectives, 2017)
In brackets after ≈: the same amount, converted by molar mass.

Key:
[1] = Part A single ascending dose blood pharmacokinetics; format: in vivo, human
Part B repeat-dose = format: in vivo, human; conditions: for AUC: male, human, in vivo, po, AUC0‐tau, plasma, oral, geometric mean (% CV)
RIPK1 = biological target: T1, RIPK1 (Homo sapiens, UniProt Q13546); test: RIPK1 target engagement; format: in vivo; conditions: Part A
T1 sequence (Q13546 1-671): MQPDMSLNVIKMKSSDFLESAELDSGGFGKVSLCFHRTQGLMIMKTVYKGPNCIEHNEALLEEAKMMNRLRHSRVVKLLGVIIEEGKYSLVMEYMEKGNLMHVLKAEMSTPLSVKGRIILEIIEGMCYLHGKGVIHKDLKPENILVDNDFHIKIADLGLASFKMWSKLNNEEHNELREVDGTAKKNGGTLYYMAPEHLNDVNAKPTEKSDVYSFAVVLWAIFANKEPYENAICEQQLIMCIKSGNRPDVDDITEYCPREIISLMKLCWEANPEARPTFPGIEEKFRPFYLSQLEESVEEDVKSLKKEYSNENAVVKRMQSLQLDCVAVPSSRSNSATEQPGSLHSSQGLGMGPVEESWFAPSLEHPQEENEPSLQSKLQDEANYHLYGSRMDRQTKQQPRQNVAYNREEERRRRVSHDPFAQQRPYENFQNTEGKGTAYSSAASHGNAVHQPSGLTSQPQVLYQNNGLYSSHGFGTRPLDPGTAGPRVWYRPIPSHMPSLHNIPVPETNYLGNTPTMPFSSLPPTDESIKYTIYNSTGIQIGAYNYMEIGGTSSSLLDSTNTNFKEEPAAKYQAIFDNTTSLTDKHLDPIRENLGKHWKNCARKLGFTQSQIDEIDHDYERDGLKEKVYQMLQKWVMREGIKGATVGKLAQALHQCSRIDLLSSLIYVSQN

MIP‐1α = test: Ex vivo whole blood challenge assay; format: cell-based, human
[2] = Analysis of metabolism in blood, plasma, urine and bile; format: in vivo, human
Procedure, shortened: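 Oral dosing in healthy volunteers. Urine collected at various time points. Bile sampled by Entero-Test in one Part B cohort on Days −1 and 7, about 2 h after the morning dose. Blood/water, plasma, urine and bile analysed for relative levels of parent drug and metabolites.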

CYP3A4 = test: Plasma 4β-hydroxycholesterol-to-cholesterol ratio as marker of CYP3A4 induction; conditions: following 14 days of dosing
Safety and tolerability = conditions: for Subjects with drug‐related AEs / Application‐site erythema / Catheter‐site erythema / Contact dermatitis / Headache / Nasopharyngitis / Rash / Subjects with any AE: Part B; for Application‐site erythema / Catheter‐site erythema / Contact dermatitis / Headache / Nasopharyngitis / Rash / Subjects with any AE: 14 days (n = 9)

In the case of `CN1C(=O)[C@@H](NC(=O)c2nnc(Cc3ccccc3)[nH]2)COc2ccccc21` [GSK2982772], the “Time to C max” value ([1]; blood, single dose 10 mg capsule, fasted) is reported as 1.5 h, the “Median time to C max” value ([1]; blood, single dose 0.1, 0.5 and 2.5 mg in solution, fasted) is reported as at most 1 h and the “Time to C max” value ([1]; blood, single dose 120 mg capsule, fasted) is reported as 2.5 h. For the same compound, the “Dose linearity of kinetics” value ([1]; dose range 0.1‐120 mg) was “approximately linear kinetics”, the half-life ([1]; male, human, whole blood, oral) was about 6 h and the AUC (Part B repeat-dose; 20 mg, 20 mg QD, Day 1) was 1160 ng·h/mL. It also gave an AUC (Part B repeat-dose; 20 mg, 20 mg QD, Day 14) of 1140 ng·h/mL, an AUC (Part B repeat-dose; 60 mg, 60 mg BID, Day 1) of 4330 ng·h/mL and an AUC (Part B repeat-dose; 60 mg, 60 mg BID, Day 14) of 3100 ng·h/mL. It also gave an AUC (Part B repeat-dose; 60 mg, 60 mg QD, Day 14) of 2590 ng·h/mL, an AUC (Part B repeat-dose; 120 mg, 120 mg BID, Day 1) of 7050 ng·h/mL and an AUC (Part B repeat-dose; 120 mg, 120 mg BID, Day 14) of 6990 ng·h/mL. For the same compound, the “Attainment of steady state (trough plasma predose concentration Days 2 to 14)” value (Part B repeat-dose; repeat dosing) was “reached a plateau by Day 2”, the “Percent TE” value (RIPK1; 1.5 hours postdose, single doses of 10 mg and above) was over 90% and the “Percent TE (>90% level)” value (RIPK1; 8 hours postdose, single doses of 40 mg and above) was “sustained”. For the same compound, the “Percent TE” value (RIPK1; 48 hours postdose, all dose groups) was “negligible”, the IC50 (MIP‐1α; Homo sapiens, read-out: Concentration needed to elicit a half‐maximal response in all assays, all assays (MIP‐1α, MIP‐1β, TE)) was about 1.4 ng/mL (≈ 3.71 nM) and the “Inhibition (mean of MIP‐1α and MIP‐1β)” value (MIP‐1α; Part B Day 14, 60 mg and 120 mg BID, out to 24 hours posttreatment) was “maximal inhibition”. The “Inhibition (mean of MIP‐1α and MIP‐1β)” value (MIP‐1α; Part B Day 14, 1.5 hours and 8 hours postdose, all treatment groups) was “maximal inhibition”, the “Unchanged drug in urine” value ([2]; in vivo) was “trace levels” and the “Unchanged drug in blood and plasma extracts” value ([2]; single and repeat oral dosing, together with N‐glucuronide metabolite) was “major circulating drug‐related components”. The CYP3A4 induction (CYP3A4) was “no evidence of CYP3A4 induction”, the “Drug‐related AEs (total number)” value (Safety and tolerability; Part A, reported in 2 subjects, all of mild intensity) was 3 and the “Subjects with drug‐related AEs” value (Safety and tolerability; 20 mg QD group) was 3 subjects. For the same compound, the “Application‐site erythema” value (Safety and tolerability; 20 mg QD) was 0 n (%), the “Catheter‐site erythema” value (Safety and tolerability; 20 mg QD) was 0 n (%) and the Contact dermatitis (Safety and tolerability; 20 mg QD) was 1 (11) n (%). For the same compound, the Headache (Safety and tolerability; 20 mg QD) was 4 (44) n (%), the Nasopharyngitis (Safety and tolerability; 20 mg QD) was 0 n (%) and the Rash (Safety and tolerability; 20 mg QD) was 0 n (%). The “Subjects with any AE” value (Safety and tolerability; 20 mg QD) was 7 (78) n (%), the “Subjects with drug‐related AEs” value (Safety and tolerability; 60 mg BID group) was 4 subjects and the “Application‐site erythema” value (Safety and tolerability; 60 mg BID) was 0 n (%). The “Catheter‐site erythema” value (Safety and tolerability; 60 mg BID) was 2 (22) n (%), the Contact dermatitis (Safety and tolerability; 60 mg BID) was 5 (56) n (%) and the Headache (Safety and tolerability; 60 mg BID) was 3 (33) n (%). The Nasopharyngitis (Safety and tolerability; 60 mg BID) was 1 (11) n (%), the Rash (Safety and tolerability; 60 mg BID) was 1 (11) n (%) and the “Subjects with any AE” value (Safety and tolerability; 60 mg BID) was 9 (100) n (%). For the same compound, the “Application‐site erythema” value (Safety and tolerability; 60 mg QD) was 0 n (%), the “Catheter‐site erythema” value (Safety and tolerability; 60 mg QD) was 1 (11) n (%) and the Contact dermatitis (Safety and tolerability; 60 mg QD) was 3 (33) n (%). For the same compound, the Headache (Safety and tolerability; 60 mg QD) was 0 n (%), the Nasopharyngitis (Safety and tolerability; 60 mg QD) was 0 n (%) and the Rash (Safety and tolerability; 60 mg QD) was 3 (33) n (%). For the same compound, the “Subjects with any AE” value (Safety and tolerability; 60 mg QD) was 6 (67) n (%), the “Application‐site erythema” value (Safety and tolerability; 120 mg BID) was 2 (22) n (%) and the “Catheter‐site erythema” value (Safety and tolerability; 120 mg BID) was 0 n (%). For the same compound, the Contact dermatitis (Safety and tolerability; 120 mg BID) was 0 n (%), the Headache (Safety and tolerability; 120 mg BID) was 1 (11) n (%) and the Nasopharyngitis (Safety and tolerability; 120 mg BID) was 3 (33) n (%). The Rash (Safety and tolerability; 120 mg BID) was 0 n (%), the “Subjects with any AE” value (Safety and tolerability; 120 mg BID) was 6 (67) n (%) and the “AEs involving clinical laboratory or electrocardiogram abnormalities” value (Safety and tolerability; any part of the study) was “no AEs involving clinical laboratory abnormalities or electrocardiogram abnormalities were reported”. For the same compound, the “Serious AEs, suicidality or deaths” value (Safety and tolerability; any part of the study) was “No serious AEs, suicidality or deaths were reported”, the “Overall safety and tolerability” value (Safety and tolerability; single and repeat doses, healthy adult male volunteers) was “generally safe and well tolerated” and the “Vital signs, physical, neurological examinations, respiratory assessments” value (Safety and tolerability; whole study) was “no clinically significant abnormal findings”.
